In article PMC10412738 (Cell reports, 2023):

Experiments:
p21 in RB383 cells = experiment: p21 induction following SFRP2 silencing, immunoblotting, RB383; assay type: cell-based; settings: 1 μM carboxy-PTIO, 5 μM NS-2028, or 2.5 μM KT5823
Summary of the method: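 In RB383 cells transfected with SFRP2 or control siRNA, treatment was none, 1 μM carboxy-PTIO, 5 μM NS-2028 or 2.5 μM KT5823. p21 protein was then assessed by SDS-PAGE immunoblotting of whole-cell lysate.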

retinoblastoma cells = experiment: Rescue of growth inhibition following SFRP2 silencing; assay type: cell-based; settings: SFRP2 siRNA
Summary of the method: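 Retinoblastoma cell lines transfected with SFRP2 or control siRNA (RNAiMAX), then exposed to 5 μM NS-2028 (sGC inhibitor) or 2.5 μM KT5823 (PKG inhibitor), or left untreated. Proliferation measured by IncuCyte live-cell imaging.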

Y79 cells [1] = experiment: Cell proliferation; assay type: cell-based; settings: for growth arrest following SFRP2 silencing, Wnt inhibitors: 1 μM, SFRP2 siRNA
Summary of the method: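 SFRP2 or control siRNA transfected with Lipofectamine RNAiMAX, then cells given recombinant human SFRP2 at 250 ng/mL or left untreated. Proliferation tracked by IncuCyte live-cell imaging. RB383 were grown in IMDM with 10% FBS, 10 μg/mL insulin and 55 μM β-mercaptoethanol; Y79 in RPMI-1640 with 10% FBS.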

NOS2 RNA in RB383 cells = experiment: NOS2 RNA by qRT-PCR, RB383; assay type: cell-based; settings: n = 3; for NOS2 RNA induction: RB383 cells, 1 μg/mL, qRT-PCR; for NOS2 RNA induction following SFRP2 silencing: 12 h
[2] = tested on: NO production in RB383 cells; experiment: NO production, nitrate/nitrite colorimetric assay, RB383; assay type: cell-based; settings: n = 3; for NO production: RB383 cells, 1 μg/mL, NO in the CM; for NO production following SFRP2 silencing: CM, 12 h
Summary of the method: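 Test peptides (12-mer SFRP2 binders from phage display) added to RB383 at 1 μg/mL. At the indicated time points, NO in the conditioned medium was measured by nitrite/nitrate colorimetric assay; n = 3.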

[3] = tested on: phosphorylated CREB (phospho-serine 133) in RB383 cells; experiment: Phosphorylated CREB by immunoblotting, RB383; assay type: cell-based; settings: for phosphorylated CREB induction: RB383 cells, 1 μg/mL, immunoblotting
[4] = tested on: ARPE-19 retinal pigment epithelial cells; experiment: Cell proliferation; assay type: cell-based, human; settings: 1 μg/mL, IncuCyte
RB383 cells = experiment: Cell proliferation; assay type: cell-based; settings: for inhibition of proliferation: RB383 cells, 1 μg/mL, IncuCyte
[5] = tested on: NO production in Y79 cells; experiment: NO production, nitrate/nitrite colorimetric assay, Y79; assay type: cell-based; settings: 2 μM, CM and cell lysate, n = 3
Summary of the method: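 Y79 retinoblastoma cells were exposed to a small-molecule SFRP inhibitor at 2 μM. At the indicated times, NO production was measured in conditioned medium and in cell lysate by nitrite/nitrate colorimetric assay. n = 3; data given as mean ± SEM.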

SFRP1 = settings: cited from earlier work
[6] = tested on: SFRP2 RNA in retinoblastoma cells; experiment: SFRP2 RNA silencing in retinoblastoma; assay type: cell-based; settings: n = 3
[7] = biological target: Recombinant human CXADR protein (3336-CX-050, R&D Systems) (human) (UniProt P78310); experiment: MST
[8] = tested on: CXADR-overexpressing Y79 cells; experiment: Cell proliferation of CXADR-overexpressing Y79 cells; assay type: cell-based; settings: 250 ng/mL recombinant SFRP2
Summary of the method: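 Y79 cells were infected with pCDH1-puro lentivirus (made in 293T) carrying CXADR cDNA or empty vector, then selected in 5 μg/mL puromycin for 48 h. Expression was checked by anti-CXADR immunoblot. Cells were treated with recombinant SFRP2 at 250 ng/mL or left untreated, and proliferation was monitored by IncuCyte.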

[9] = tested on: NO production in CXADR-overexpressing Y79 cells; experiment: NO production in CXADR-overexpressing Y79 cells; assay type: cell-based; settings: 250 ng/mL recombinant SFRP2, n = 3
recombinant CXADR = experiment: Microscale thermophoresis of SFRP2-CXADR interaction; assay type: binding, human; settings: read-out: KD of SFRP2-CXADR interaction, labeled CXADR, PBS/0.005% Tween 20, 30-min incubation at room temperature, Monolith NT.115
Summary of the method: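 Recombinant human CXADR was fluorescently labelled with the RED-NHS second-generation dye kit. It was mixed with recombinant human SFRP2, incubated, and loaded into capillary chips. KD was derived from microscale thermophoresis affinity analysis.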

Y79 cells [10] = experiment: Ligand-binding assay of SFRP2-FLAG to Y79 cells; settings: anti-FLAG immunoblotting after washing
Summary of the method: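 C-terminally FLAG-tagged SFRP2 was secreted from transfected 293T cells. It was incubated with Y79 cells previously transfected (Lipofectamine RNAiMAX) with CXADR siRNA or control siRNA. Cells were washed to remove unbound protein and lysed. Whole-cell lysate went to SDS-PAGE and anti-FLAG immunoblotting. CXADR knockdown was confirmed by immunoblotting.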

CXADR = experiment: Co-immunoprecipitation of SFRP2 with endogenous CXADR in 293T cells; assay type: binding; settings: C-terminally FLAG-tagged SFRP2, 293T cells
Summary of the method: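 FLAG-tagged constructs (C-terminally FLAG-tagged SFRP2 in pcDNA3) were transfected by calcium phosphate co-precipitation into 293T cells grown in DMEM with 10% fetal bovine serum. Anti-FLAG immunoprecipitation was followed by SDS-PAGE and anti-CXADR immunoblotting for endogenous CXADR.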

## O=c1onc2n1-c1cc(Br)ccc1OC2 [NS-2028]
p21 in RB383 cells
  p21 induction following SFRP2 silencing: abolished
Retinoblastoma cells; 5 μM
  growth inhibition following SFRP2 silencing (rescue), sGC inhibitor: abolished

## HGWASLLNYSWY [peptide II]
Y79 cells [1]; 1 μg/mL, IncuCyte
  inhibition of proliferation: strongly inhibited proliferation of retinoblastoma cells
NOS2 RNA in RB383 cells
  NOS2 RNA induction: rapidly induced
[2]
  NO production: rapidly induced
[3]
  phosphorylated CREB induction: rapidly induced phosphorylated CREB
[4]
  growth of ARPE-19 cells: do not inhibit the growth of retinal pigment epithelial cells
RB383 cells
  inhibition of proliferation: strongly inhibited proliferation of retinoblastoma cells

## O=S(=O)(NC1CCNCC1)c1cc(S(=O)(=O)c2ccccc2)ccc1C(F)(F)F [WAY-316606]
[5]
  NO generation: rapidly induces NO generation in retinoblastoma cells
Y79 cells [1]; dose range in figure, IncuCyte
  inhibition of proliferation: efficiently inhibited retinoblastoma cell proliferation in a dose-dependent manner
SFRP1
  inhibition of SFRP1: potent inhibitor of SFRP1

## COC(=O)[C@@]1(OC)C[C@H]2O[C@]1(C)n1c3ccccc3c3c4c(c5c6ccccc6n2c5c31)C(=O)N(C)C4 [KT5823]
p21 in RB383 cells
  p21 induction following SFRP2 silencing: abolished
Retinoblastoma cells; 2.5 μM
  growth inhibition following SFRP2 silencing (rescue), PKG inhibitor: abolished

## [H]/N=C(/NC)NCCC[C@H](N)C(=O)O [L-NMMA]
Retinoblastoma cells; concentrations in figure
  growth inhibition following SFRP2 silencing (rescue), pan-NOS inhibitor: abolished growth inhibition following SFRP2 silencing

## CC(=O)N[C@@H](C(=O)O)C(C)(C)SN=O (racemic) [SNAP]
Y79 cells [1]; concentrations in figure, IncuCyte
  retinoblastoma growth, NO donor: inhibited retinoblastoma growth in a dose-dependent manner

## HNPFTFFGPMFY [peptide I]
Y79 cells [1]; 1 μg/mL, IncuCyte
  inhibition of proliferation: strongly inhibited proliferation of retinoblastoma cells
NOS2 RNA in RB383 cells
  NOS2 RNA induction: rapidly induced
[2]
  NO production: rapidly induced
[3]
  phosphorylated CREB induction: rapidly induced phosphorylated CREB
[4]
  growth of ARPE-19 cells: do not inhibit the growth of retinal pigment epithelial cells
RB383 cells
  inhibition of proliferation: strongly inhibited proliferation of retinoblastoma cells

## O=C(CSc1nc2c(c(=O)n1-c1ccccc1)SCC2)Nc1ccc(-c2ccccc2)cn1 [IWP-L6]
Y79 cells [1]
  growth arrest following SFRP2 silencing, Wnt inhibitors: did not rescue the growth arrest of retinoblastoma cells following SFRP2 silencing

## Nc1ncc2c(n1)CC(c1ccco1)CC2=O (stereo not drawn) [NKY80]
NOS2 RNA in RB383 cells; RB383, 1 μM NKY80, SFRP2 siRNA
  NOS2 RNA induction following SFRP2 silencing: abolished NOS2 induction
[2]; RB383, 1 μM NKY80, SFRP2 siRNA
  NO production following SFRP2 silencing: abolished
RB383 cells; RB383, 1 μM NKY80, SFRP2 siRNA
  growth inhibition following SFRP2 silencing: abolished

## Oc1nc(-c2ccc(C(F)(F)F)cc2)nc2c1CSCC2 [XAV939]
Y79 cells [1]
  growth arrest following SFRP2 silencing, Wnt inhibitors: did not rescue the growth arrest of retinoblastoma cells following SFRP2 silencing

## CC1(C)N([O])C(c2ccc(C(=O)O)cc2)=[N+]([O-])C1(C)C [carboxy-PTIO]
[6]
  effect on SFRP2 silencing: did not affect SFRP2 silencing
p21 in RB383 cells
  p21 induction following SFRP2 silencing: abolished
Retinoblastoma cells; 1 μM, all five retinoblastoma cell lines
  growth inhibition following SFRP2 silencing (rescue), NO scavenger: completely abolished SFRP2 silencing-induced growth inhibition in all five retinoblastoma cell lines

## O=S(=O)(NCCNC/C=C/c1ccc(Br)cc1)c1cccc2cnccc12 [H89]
NOS2 RNA in RB383 cells; RB383, 5 μM H89, SFRP2 siRNA
  NOS2 RNA induction following SFRP2 silencing: abolished
[2]; RB383, 5 μM H89, SFRP2 siRNA
  NO production following SFRP2 silencing: abolished
[3]; RB383, 5 μM H89, SFRP2 siRNA, 48 h
  CREB phosphorylation following SFRP2 silencing: abolished CREB phosphorylation
RB383 cells; RB383, 5 μM H89, SFRP2 siRNA
  growth inhibition following SFRP2 silencing: abolished

B1: Recombinant human SFRP2 protein (6838-FR-025, R&D Systems) (ligand)
chain: LFLFGQPDFSYKRSNCKPIPANLQLCHGIEYQNMRLPNLLGHETMKEVLEQAGAWIPLVMKQCHPDTKKFLCSLFAPVCLDDLDETIQPCHSLCVQVKDRCAPVMSAFGFPWPDMLECDRFPQDNDLCIPLASSDHLLPATEEAPKVCEACKNKNDDDNDIMETLCKNDFALKIKVKEITYINRDTKIILETKSKTIYKLNGVSERDLKKSVLWLKDSLQCTCEEMNDINAPYLVMGQKQGGELVITSVKRWQKGQREFKRISRSIRKLQC
[7]
  Kd: 11.9 nM

B2: recombinant SFRP2: Recombinant human SFRP2 protein (R&D Systems) (protein)
chain: LFLFGQPDFSYKRSNCKPIPANLQLCHGIEYQNMRLPNLLGHETMKEVLEQAGAWIPLVMKQCHPDTKKFLCSLFAPVCLDDLDETIQPCHSLCVQVKDRCAPVMSAFGFPWPDMLECDRFPQDNDLCIPLASSDHLLPATEEAPKVCEACKNKNDDDNDIMETLCKNDFALKIKVKEITYINRDTKIILETKSKTIYKLNGVSERDLKKSVLWLKDSLQCTCEEMNDINAPYLVMGQKQGGELVITSVKRWQKGQREFKRISRSIRKLQC
modifications: left off: FLAG, C-terminal, kept
[8]
  proliferation of CXADR-overexpressing cells: rescue of proliferation
[9]
  NO generation in CXADR-overexpressing cells: rapidly abolished
Recombinant CXADR
  Kd: 11.9 nM

B3: SFRP2-FLAG: C-terminally FLAG-tagged SFRP2 produced by transfection in 293T cells (protein)
chain: LFLFGQPDFSYKRSNCKPIPANLQLCHGIEYQNMRLPNLLGHETMKEVLEQAGAWIPLVMKQCHPDTKKFLCSLFAPVCLDDLDETIQPCHSLCVQVKDRCAPVMSAFGFPWPDMLECDRFPQDNDLCIPLASSDHLLPATEEAPKVCEACKNKNDDDNDIMETLCKNDFALKIKVKEITYINRDTKIILETKSKTIYKLNGVSERDLKKSVLWLKDSLQCTCEEMNDINAPYLVMGQKQGGELVITSVKRWQKGQREFKRISRSIRKLQC
modifications: left off: FLAG, C-terminal, kept
Y79 cells [10]
  SFRP2-FLAG binding to Y79 cells: bound to Y79 cells, and this binding was abolished by siRNA-mediated silencing of CXADR
CXADR
  co-immunoprecipitation with CXADR: specifically co-immunoprecipitated with CXADR
